According to ChEMBL document CHEMBL2069168, “Synthesis and biological evaluation of truncated α-galactosylceramide derivatives focusing on cytokine induction profile” (2012):
Active and inactive are the calls of the source. The calls are words filed in the database; no cut-off is given here.

Experiments:
Splenocyte [1] = experiment: Immunostimulatory activity in C57BL/6 mouse splenocytes assessed as IL-4 release at 100 ng/ml after 72 hrs by ELISA relative to OCH; format: functional
In short: (§1)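 Splenocytes from female C57BL/6 mice (6–8 weeks) in RPMI1640 with 10% FBS, 5×10^-5 M 2-mercaptoethanol, 1 mM pyruvate, 25 mM HEPES; 5×10^5 cells/well stimulated with glycolipid at 100 ng/ml, 72 h, 37 °C. Supernatant IL-4 and IFN-γ by ELISA; values expressed relative to OCH reference included in every run, mean of at least three experiments.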

Splenocyte [2] = experiment: Immunostimulatory activity in C57BL/6 mouse splenocytes assessed as IFN-gamma release at 100 ng/ml after 72 hrs by ELISA relative to OCH; format: functional; in short: as §1
Mus musculus [3] = organism: Mus musculus; experiment: Immunostimulatory activity in C57BL/6 mouse splenocytes at 100 ng/ml after 72 hrs assessed as IL-4 secretion
Mus musculus [4] = organism: Mus musculus; experiment: Immunostimulatory activity in C57BL/6 mouse splenocytes at 100 ng/ml after 72 hr assessed as IFN-gamma secretion
Mus musculus [5] = organism: Mus musculus; experiment: Immunostimulatory activity in C57BL/6 mouse natural killer cells assessed as IFN-gamma secretion at 100 ng/ml by ELISA relative to OCH; format: functional
Dendritic cell = experiment: Immunostimulatory activity in C57BL/6 mouse dendritic cells assessed as IL-12 secretion at 100 ng/ml by ELISA relative to OCH; format: functional, cell-based
Mus musculus [6] = experiment: Immunosuppressive activity iv in C57BL/6 mouse assessed as inhibition of OCH-induced IL-4 secretion at 0.1 ug/mouse, iv administered 15 mins before OCH challenge; format: functional, organism-based
In short: (§2)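 Female C57BL/6 mice (9 weeks); glycolipids dissolved in 0.5% DMSO in saline. Test compound given iv via tail vein at 0.1 µg/mouse 15 min before iv OCH (0.1 µg/mouse). Sera taken 3, 6, 9 h after second injection; serum IL-4 and IFN-γ by ELISA. Mean ± SD, N = 4–5; Student's t-test versus vehicle.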

Mus musculus [7] = experiment: Immunosuppressive activity iv in C57BL/6 mouse assessed as inhibition of OCH-induced IFN-gamma secretion at 0.1 ug/mouse, iv administered 15 mins before OCH challenge; format: functional, organism-based; in short: as §2

SMILES | Activity (Splenocyte [1]) | Activity (Splenocyte [2]) | Activity (Mus musculus [3]) | Activity (Mus musculus [4]) | also measured
CCCCCCCCCCCCCCCCCCCCCCCC(=O)N[C@@H](CO[C@H]1O[C@H](CO)[C@H](O)[C@H](O)[C@H]1O)[C@H](O)[C@H](O)CCCC | 115% | 112% | – | – | –
CCCCCCCCCCCCCCCCCCCCCCCCC(=O)N[C@@H](CO[C@H]1O[C@H](CO)[C@H](O)[C@H](O)[C@H]1O)[C@H](O)[C@H](O)CCCCC | 154% | 103% | – | – | –
CCCCCCCCCCCCCCCCCCCCCCCC(=O)N[C@@H](CO[C@H]1O[C@H](CO)[C@H](O)[C@H](O)[C@H]1O)[C@H](O)[C@H](O)CCCCC | 100% | 100% | 100% | 100% | –
CCCCCCCCCCCCCCCCCCCCCCCC(=O)N[C@@H](CO[C@H]1O[C@H](CO)[C@H](O)[C@H](O)[C@H]1O)[C@H](O)[C@H](O)CC1CCCC1 | – | – | 98% | 74% | –
CCCCCCCCCCCCCCCCCCCCCCCCCCCC(=O)N[C@@H](CO[C@H]1O[C@H](CO)[C@H](O)[C@H](O)[C@H]1O)[C@H](O)[C@H](O)CCCCC | 178% | 761% | – | – | –
CCCCCCCCCCCCCCCCCCCCCCCCCC(=O)N[C@@H](CC[C@H]1O[C@H](CO)[C@H](O)[C@H](O)[C@H]1O)[C@H](O)[C@H](O)CCCCCCCCCCCCCC | – | – | – | – | Activity (Mus musculus [5]): Active; Activity (Dendritic cell): Active
CCCCCCCCCCCCCCCCCCCCCCCC(=O)N[C@@H](CO[C@H]1O[C@H](CO)[C@H](O)[C@H](O)[C@H]1O)[C@H](O)[C@H](O)COc1ccccc1 | – | – | 99% | 80% | –
CCCCCCCCCCCCCCCCCCCC(=O)N[C@@H](CO[C@H]1O[C@H](CO)[C@H](O)[C@H](O)[C@H]1O)[C@H](O)[C@H](O)CCCCC | 6% | 9% | – | – | –
CCCCCCCCCCCCCCCCCCCCCCCCCC(=O)N[C@@H](CO[C@H]1O[C@H](CO)[C@H](O)[C@H](O)[C@H]1O)[C@H](O)[C@H](O)CCCCC | 129% | 504% | – | – | –
CCCCCCCCCCCCCCCCCCCCCCCC(=O)N[C@@H](CO[C@H]1O[C@H](CO)[C@H](O)[C@H](O)[C@H]1O)[C@H](O)[C@H](O)COC | – | – | 86% | 64% | –
CCCCCCCCCCCCCCCCCCCCCCC(=O)N[C@@H](CO[C@H]1O[C@H](CO)[C@H](O)[C@H](O)[C@H]1O)[C@H](O)[C@H](O)CCCCCC | 97% | 113% | – | – | –
CCCCCCCCCCCCCCCCCCCCCCCC(=O)N[C@@H](CC[C@H]1O[C@H](CO)[C@H](O)[C@H](O)[C@H]1O)[C@H](O)[C@H](O)CCCCC | – | – | 1% | 0% | inhibition (Mus musculus [6]): inactive; inhibition (Mus musculus [7]): inactive
CCCCCCCCCCCCCCCCCCCCCCCC(=O)N[C@@H](CO[C@H]1O[C@H](CO)[C@H](O)[C@H](O)[C@H]1O)[C@H](O)[C@H](O)CCC | 105% | 96% | – | – | –
CCCCCCCCCCCCCCCCCCCCCCCC(=O)N[C@@H](CO[C@H]1O[C@H](CO)[C@H](O)[C@H](O)[C@H]1O)[C@H](O)[C@H](O)COCCCCCCCCCCCC | – | – | 78% | 227% | –
CCCCCCCCCCCCCCCCCCCCCC(=O)N[C@@H](CO[C@H]1O[C@H](CO)[C@H](O)[C@H](O)[C@H]1O)[C@H](O)[C@H](O)CCCCC | 51% | 46% | – | – | –
CCCCCCCCCCCCCCCCCCCCCCCC(=O)N[C@@H](CO[C@H]1O[C@H](CO)[C@H](O)[C@H](O)[C@H]1O)[C@H](O)[C@H](O)CCc1ccccc1 | – | – | 57% | 35% | –
CCCCCCCCCCCCCCCCCCCCCCCC(=O)N[C@@H](CO[C@H]1O[C@H](CO)[C@H](O)[C@H](O)[C@H]1O)[C@H](O)[C@H](O)Cc1ccc(C)cc1 | – | – | 78% | 76% | –
CCCCCCCCCCCCCCCCCCCCCCC(=O)N[C@@H](CO[C@H]1O[C@H](CO)[C@H](O)[C@H](O)[C@H]1O)[C@H](O)[C@H](O)CCCC | 97% | 148% | – | – | –
CCCCCCCCCCCCCCCCCCCCCCC(=O)N[C@@H](CO[C@H]1O[C@H](CO)[C@H](O)[C@H](O)[C@H]1O)[C@H](O)[C@H](O)CCCCC | 103% | 93% | – | – | –
CCCCCCCCCCCCCCCCCCCCCCCC(=O)N[C@@H](CO[C@H]1O[C@H](CO)[C@H](O)[C@H](O)[C@H]1O)[C@H](O)[C@H](O)Cc1ccccc1 | – | – | 211% | 284% | –
CCCCCCCCCCCCCCCCCCCCCCCCCC(=O)N[C@@H](CO[C@H]1O[C@H](CO)[C@H](O)[C@H](O)[C@H]1O)[C@H](O)[C@H](O)CCCCCCCCCCCCCC [RGI-7000] | 128% | 569% | – | – | –
CCCCCCCCCCCCCCCCCCCCCCCC(=O)N[C@@H](CO[C@H]1O[C@H](CO)[C@H](O)[C@H](O)[C@H]1O)[C@H](O)[C@H](O)COCCC | – | – | 103% | 161% | –
